# Assay results gathered from unrelated publications.
# Protocols differ between the studies behind these lines.
# Read-out: enzyme activity
# Action: inhibitor
# CA2: Carbonic anhydrase 2 (CA2, Bos taurus, UniProt P00921)
# EGFR: Epidermal growth factor receptor (EGFR, Homo sapiens, UniProt P00533)
# CDK6 with cyclin D3: Cyclin-dependent kinase 6, with cyclin D3 (CDK6, Homo sapiens, UniProt Q00534)
# YCK2: Serine/threonine protein kinase YCK2 (YCK2, Candida albicans, UniProt A0A1D8PKB4)
# MTOR: Serine/threonine-protein kinase mTOR (MTOR, Homo sapiens, UniProt P42345)
Structure (SMILES),target,method,IC50 [µM]
Cc1cc(O)c(-c2ccc([C@@H](C)CN(C)C)cc2)c2c1[nH]c(=O)c1sccc12,"Cyclin-dependent kinase 6, with cyclin D1 (CDK6, Homo sapiens, UniProt Q00534)",,> 1
C[C@@H]1O[C@@H](O[C@H]2[C@H](Oc3cc(O)c4c(c3)O[C@H](c3ccc(O)cc3)CC4=O)O[C@H](CO)[C@@H](O)[C@@H]2O)[C@H](O)[C@H](O)[C@H]1O,CA2,absorbance,0.083
CCNC(c1ccccc1)c1c(N)[nH]c(=O)[nH]c1=O (stereo not drawn),EGFR,,0.653
CCCCCCCCCCCC[N+]1(C)CCOCC1,EGFR,ELISA,1.35
Nc1cnccc1Nc1ccc(Cl)c(Cl)c1,"SMUG1 (Homo sapiens, UniProt Q53HV7)",,> 100
Cc1cc(S(=O)(=O)NCCO[C@H]2CC[C@H](CN3CCC(c4ccn5c(N6CCC(=O)NC6=O)cnc5c4)CC3)CC2)ccc1Nc1ncc2cc(Cl)c(=O)n(C3CCCC3)c2n1,CDK6 with cyclin D3,radiometric,0.153
Oc1ccccc1-c1n[nH]cc1-c1ccnc2ccccc12,YCK2,ADP detection,0.35
Cc1cc2c(C(N)=O)c(N)n(-c3c(C)ccc(O)c3C)c2nc1C,"Serine/threonine-protein kinase B-raf (BRAF, Homo sapiens, UniProt P15056)",ADP detection,0.0153
c1ccc(-c2n[nH]cc2-c2ccncn2)nc1,YCK2,ADP detection,1.6
CNS(=O)(=O)c1ccc(Nc2ncc(C(F)(F)F)c(N3CCC(C)(O)CC3)n2)c(C)c1,CDK6 with cyclin D3,radiometric,0.794
O=C1C(=O)N(CCn2ncc3c(=O)[nH]cnc32)c2ccc(Cl)cc21,CDK6 with cyclin D3,ADP detection,0.603
COc1ccc(-c2ccc3c(N4CCOC[C@@H]4C)nc(N4CCOC[C@@H]4C)nc3n2)cc1COC(=O)CCOCCOCCOCCONC(=O)c1ccc(F)c(F)c1Nc1ccc(I)cc1F,MTOR,FRET,0.0405
O=C1CCC(N2C(=O)c3ccccc3C2=O)C(=O)N1 (stereo not drawn),EGFR,,1.13
NS(=O)(=O)c1ccc(Nc2nc3nc(=S)[nH]c(-c4cccc(O)c4)c3s2)cc1,CA2,absorbance,0.0627
COc1ccc(N2CCN(Cc3cn4c(-c5ccc(Br)cc5)nnc4s3)CC2)cc1,"Ferroptosis suppressor protein 1 (AIFM2, Homo sapiens, UniProt Q9BRQ8, S364A/T363A)",absorbance,0.061
Cc1cc2c(cc1C)N[C@H](c1ccccc1)[C@@H](O)C(=O)N2,MTOR,,0.144
CC(=O)c1nc2ccccc2n1Cc1cn([C@@H]2O[C@H](CO)[C@H](O)[C@H](O)[C@H]2O)nn1,EGFR,,0.324
C[C@H]1COCCN1c1nc(N2CCOC[C@@H]2C)c2ccc(-c3cccc(C(=O)NCCOCCOCCOCCONC(=O)c4ccc(F)c(F)c4Nc4ccc(I)cc4F)c3)nc2n1,MTOR,FRET,0.33
O=C(/C=C/c1ccc(F)cc1)c1nc2ccccc2n1Cc1cn([C@@H]2OC[C@@H](O)[C@H](O)[C@H]2O)nn1,EGFR,,0.075
CNS(=O)(=O)c1ccc(Nc2ncc(C(F)(F)F)c([C@H]3CC[C@@](C)(O)CC3)n2)c(C)c1,CDK6 with cyclin D3,radiometric,8.65
O=C1/C(=C/c2ccc3ccccc3c2O)NC(=S)N1c1ccccc1,EGFR,ELISA,0.183
CNS(=O)(=O)c1ccc(Nc2ncc(C(F)(F)F)c(N3CCCC(C)(O)C3)n2)c(C)c1 (stereo not drawn),CDK6 with cyclin D3,radiometric,4.32
c1ccc(Cn2cc(-c3ccnc4ccccc34)c(-c3ccccn3)n2)cc1,YCK2,ADP detection,1
NS(=O)(=O)c1ccc(-n2nc(C(=O)NN=Cc3ccc(O)cc3)cc2-c2ccccc2)cc1,"Serine/threonine-protein kinase B-raf (BRAF, Homo sapiens, UniProt P15056, V600E)",,18.5
